Columns and labels:
[1] = tested on: Human immunodeficiency virus 1 [K103N]; experiment: Antiviral activity against HIV1 reverse transcriptase K103N mutant
[2] = tested on: Human immunodeficiency virus 1; experiment: Antiviral activity against HIV1 with reverse transcriptase K103N mutation in MT4 cells after 5 days by MTT method; assay type: functional, organism-based; conditions: Human immunodeficiency virus 1, MT4, 120 h
Procedure, shortened: (§1)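 MT-4 cells from the NIH AIDS Reagent Program were infected with mutant HIV-1 (K103N or Y188L, from the MRC Centralised Facility) in the presence of graded drug concentrations. Mock-infected cells were used for cytotoxicity. Viable cells were counted by MTT colorimetry at day 5 post-infection.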

[3] = target: Human immunodeficiency virus type 1 reverse transcriptase (Human immunodeficiency virus 1) (UniProt Q72547); experiment: Antiviral activity against wild type HIV1 reverse transcriptase
[4] = tested on: Human immunodeficiency virus 1; experiment: Antiviral activity against HIV1 with reverse transcriptase Y181C mutation in MT4 cells after 5 days by MTT method; assay type: functional, organism-based; conditions: Human immunodeficiency virus 1, MT4, 120 h
[5] = tested on: Human immunodeficiency virus type 1 reverse transcriptase (Human immunodeficiency virus 1), Q72547 [Y181I]; experiment: Antiviral activity against HIV1 reverse transcriptase Y181I mutant
[6] = tested on: Human immunodeficiency virus 1; experiment: Antiviral activity against HIV1 with reverse transcriptase Y188L mutation in MT4 cells after 5 days by MTT method; assay type: functional, organism-based; conditions: Human immunodeficiency virus 1, MT4, 120 h; procedure, shortened: as §1
[7] = tested on: Human immunodeficiency virus 1; experiment: Antiviral activity against wild type HIV1 NL4-3 in MT4 cells after 5 days by MTT method; assay type: functional, organism-based; conditions: Human immunodeficiency virus 1, NL4-3, MT4, 120 h
Procedure, shortened: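 MT-4 lymphoid cells, infected with HIV-1 or mock-infected (for cytotoxicity), held with a range of drug concentrations; viable cells scored at day 5 post-infection by tetrazolium (MTT) colorimetry.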

Row | SMILES | ID50 [1] | EC50 [2] | ID50 [3] | EC50 [4] | ID50 [5] | EC50 [6] | EC50 [7]
1 | Cc1c(Cc2ccc(C#N)cc2)nc(SCC(=O)c2ccccc2)[nH]c1=O | > 20000 nM | > 67200 nM | > 20000 nM | > 67200 nM | > 20000 nM | > 67200 nM | > 67200 nM
2 | COc1ccc(/C=C/CSc2nc(C(C)c3c(F)cccc3F)c(C)c(=O)[nH]2)cc1 (configuration not stated) | 3700 nM | 260 nM | 292 nM | 130 nM | > 20000 nM | 70 nM | 0.2 nM
3 | COc1ccc(CCSc2nc(C(C)c3c(Cl)cccc3Cl)c(C)c(=O)[nH]2)cc1 (configuration not stated) | > 20000 nM | 6570 nM | 593 nM | 3760 nM | > 20000 nM | 8170 nM | 0.2 nM
4 | Cc1c(C(C)c2c(F)cccc2F)nc(SCc2ccc(C#N)cc2)[nH]c1=O (configuration not stated) | 700 nM | 730 nM | 10 nM | 1550 nM | > 20000 nM | 680 nM | 7.8 nM
5 | COc1ccc(/C=C/CSc2nc(Cc3c(F)cccc3F)c(C)c(=O)[nH]2)cc1 | > 20000 nM | > 3930 nM | 250 nM | > 3930 nM | > 20000 nM | > 3930 nM | 43 nM
6 | Cc1c(C(C)c2c(F)cccc2F)nc(SC/C=C/c2ccc(C#N)cc2)[nH]c1=O (configuration not stated) | > 20000 nM | > 59100 nM | 161 nM | > 59100 nM | > 20000 nM | > 59100 nM | 140 nM
7 | COc1ccc(/C=C/Sc2nc(C(C)c3c(Cl)cccc3Cl)c(C)c(=O)[nH]2)cc1 (configuration not stated) | > 20000 nM | > 55900 nM | 20 nM | > 55900 nM | > 20000 nM | > 55900 nM | 16200 nM
8 | COc1ccc(COCCSc2nc(C(C)c3c(Cl)cccc3Cl)c(C)c(=O)[nH]2)cc1 (configuration not stated) | 57300 nM | 6470 nM | 22 nM | 8980 nM | > 20000 nM | 2500 nM | 63 nM
9 | CCc1c(C(C)c2c(F)cccc2F)nc(SC/C=C/c2ccc(OC)cc2)[nH]c1=O (configuration not stated) | 400 nM | 1020 nM | 16 nM | 700 nM | > 20000 nM | 630 nM | 0.2 nM
10 | CCc1c(Cc2c(F)cccc2F)nc(SCCc2ccc(OC)cc2)[nH]c1=O | > 20000 nM | 1920 nM | 22 nM | 2780 nM | > 20000 nM | > 60100 nM | 0.2 nM
11 | COc1ccc(COCCSc2nc(Cc3c(Cl)cccc3Cl)c(C)c(=O)[nH]2)cc1 | 56000 nM | 3440 nM | 63 nM | 3010 nM | > 20000 nM | 1720 nM | 21 nM
12 | COc1ccc(/C=C/CSc2nc(C(C)c3c(Cl)cccc3Cl)c(C)c(=O)[nH]2)cc1 (configuration not stated) | > 20000 nM | 2470 nM | 18 nM | 3600 nM | > 20000 nM | 1260 nM | 9 nM
13 | CCc1c(C(C)c2c(F)cccc2F)nc(SC/C=C/c2ccc(C#N)cc2)[nH]c1=O (configuration not stated) | > 20000 nM | > 27200 nM | 48 nM | > 27200 nM | > 20000 nM | > 27200 nM | 590 nM
14 | COc1ccc(/C=C/Sc2nc(Cc3c(Cl)cccc3Cl)c(C)c(=O)[nH]2)cc1 | > 20000 nM | > 57700 nM | 1980 nM | > 57700 nM | > 20000 nM | > 57700 nM | > 57700 nM
15 | Cc1c(Cc2c(F)cccc2F)nc(SCC#Cc2ccc([N+](=O)[O-])cc2)[nH]c1=O | > 20000 nM | > 58600 nM | 416 nM | > 58600 nM | > 20000 nM | > 58600 nM | 40100 nM
16 | COc1ccc(CSc2nc(Cc3ccc(C#N)cc3)c(C)c(=O)[nH]2)cc1 | > 20000 nM | > 66300 nM | > 20000 nM | > 66300 nM | > 20000 nM | > 66300 nM | 20300 nM
